The source of these data is ChEMBL document CHEMBL3098050, “Stereoselective total synthesis of a novel regiomer of herbarumin I and its cytotoxic and antimicrobial activities” (Bioorg Med Chem Lett, 2014).

Usually IC50 stands for the midpoint of a concentration-inhibition curve. A higher IC50 goes with weaker potency.

Molecules are shown by their SMILES. Converted amounts (≈) assume the structure as drawn.

One experiment has as its system Raoultella planticola. Description: Antimicrobial activity against Klebsiella planticola MTCC 530 after 18 hrs by microtitre broth dilution method. In kind it is functional. Particulars: MTCC 530, 18 h. Put shortly:
(§1)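 Microtiter broth dilution; MIC per pathogen taken from four individual observations; ciprofloxacin as bacterial positive control.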

The next experiment deals with Bacillus subtilis. Description: Antimicrobial activity against Bacillus subtilis MTCC 121 after 18 hrs by microtitre broth dilution method. It is filed as functional. Particulars: MTCC 121, 18 h. Put shortly:
as §1
For orientation: In broth dilution the organism is exposed to a series of concentrations in liquid medium.

A further experiment deals with Escherichia coli. The experiment can be described thus: microbe, parasite or virus in culture. Particulars: MTCC 739, 18 h.
The subject of a further experiment is Staphylococcus aureus. Description: Antimicrobial activity against Staphylococcus aureus MTCC 96 after 18 hrs by microtitre broth dilution method. In kind it is functional. Particulars: MTCC 96, 18 h. Put shortly:
as §1

In the next experiment the test system is Pseudomonas aeruginosa. Description: microbe, parasite or virus in culture. Particulars: MTCC 2453, 18 h.
A further experiment has as its system COLO 205. Description: Cytotoxicity against human COLO205 cells by MTT assay. In kind it is functional, cell-based. Put shortly: (§2)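 MTT read-out (Mosmann method); absorbance dose–response curves plotted and IC50 calculated from them; each cell line's value is the mean of two independent experiments; doxorubicin as positive control.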
For orientation: Formazan colour is commonly taken as a measure of viable cells.

A further experiment has as its system DU-145. Description: Cytotoxicity against human DU145 cells by MTT assay. In kind it is functional, cell-based. Put shortly:
as §2

A further experiment concerns MDA-MB-231. Description: Cytotoxicity against human MDA-MB-231 cells by MTT assay. In kind it is functional, cell-based. Put shortly: as §2
A further experiment deals with HepG2. The experiment can be described thus: Cytotoxicity against human HepG2 cells by MTT assay. It is filed as functional, cell-based. Put shortly:
as §2

For a further experiment, the system named is A549. The experiment can be described thus: Cytotoxicity against human A549 cells by MTT assay. It is filed as functional, cell-based. Put shortly: as §2

Consider `O=C(O)c1cn(C2CC2)c2cc(N3CCNCC3)c(F)cc2c1=O` [CIPROFLOXACIN], for which the MIC against Raoultella planticola, against Bacillus subtilis, against Escherichia coli, in the experiment with Staphylococcus aureus and against Pseudomonas aeruginosa was 0.9 µg/mL (≈ 2.72 µM) throughout.

Take `COc1cccc2c1C(=O)c1c(O)c3c(c(O)c1C2=O)C[C@@](O)(C(=O)CO)C[C@@H]3O[C@H]1C[C@H](N)[C@H](O)[C@H](C)O1` [DOXORUBICIN]: the IC50 with COLO 205 came to 0.5 µM; in the experiment on DU-145, 0.6 µM.

On to `CCC[C@H]1OC(=O)[C@H](O)CC/C=C/C[C@@H]1O`, for which the IC50 was determined as 6.2 µM in the experiment on MDA-MB-231; 9.1 µM in the experiment on HepG2; 8.1 µM in the experiment with A549; 5.1 µM with COLO 205; 8.9 µM with DU-145. In addition, the MIC in the experiment on Raoultella planticola came out at 15.6 µg/mL (≈ 68.3 µM); in the experiment on Bacillus subtilis, 15.6 µg/mL (≈ 68.3 µM); in the experiment on Staphylococcus aureus it was 7.8 µg/mL (≈ 34.2 µM).
